CSC inhib – blocks cancer stem cells; cancer stem cell-like cells viability, luminescence; inhibition, % at 7.5 µM; hit rate 1.1% among 300,000; in the data active = inhibition above about 75%; inconclusive = no clear call, values can overlap the other calls; tested in HMLE shEcad cells
Calb FLC – C. albicans growth modulation with fluconazole; C. albicans CaCi-2 (fluconazole-resistant clinical isolate) + fluconazole, Alamar Blue growth, 48 h; growth inhibition, % (test concentration not listed); hit rate 0.57% among 300,000; AID 1979;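 active = growth inhibition above about 58% in most replicates, limit read from the data, passing the limit was not always enough; inconclusive = exactly half the replicates above a set limit; inactive = most replicates below a set limit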;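 note: all wells also contain fluconazole at 8 µg/ml as a sub-toxic cotreatment; 0% = median of DMSO wells and 100% = median of geldanamycin control wells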
T cruzi inh – T. cruzi replication inhibition | T. cruzi beta-gal in NIH3T3, luminescence, 90 h | inhibition, % (test concentration not listed) | hit rate 1.4% among 300,000 | AID 1885;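 active = mean inhibition across valid replicates above about 55%, limit read from the data; inconclusive = mean below that limit but half or more replicates reach it; inactive = mean below it, under half of replicates reach it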;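 note: signal also drops with host cell toxicity which is not excluded here; 0% = plate median of DMSO wells and 100% = zero luminescence signal; higher percent means less beta-gal luminescence so fewer parasites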
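System: Mouse NIH/3T3 fibroblasts infected with β-gal-expressing T. cruzi Tulahuen C4 | Quantity: NIH/3T3 cells, 5,000 per well | Reagent: 5000 reporter trypomastigotes per well | Dosing: Compound pinned at 50 nL/well, DMSO | Schedule: 3 h host attachment, then at least 90 h co-culture | Detection: GalScreen luminescence, 60 min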
NLRP3 yeast inh – inhibitors of NALP3 inflammasome in yeast; Yeast reconstituted NLRP3/ASC/caspase-1, beta-gal luminescence, 24 h; inhibition, % at 10 µM; hit rate 0.39% among 330,000; AID 2825;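 active = inhibition of 50% or more; inactive = inhibition below 50%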;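 note: plate controls were induced DMSO wells for no effect and uninduced yeast grown without galactose for full effect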
Beta apoptosis – beta cell apoptosis inhibition | INS-1E cytokine-induced death, ATP luminescence, 48 h; percent of positive-control rescue, neutral wells zero | protection from apoptosis, % (test concentration not listed) | hit rate 0.8% among 300,000 | AID 435005;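 active = Every replicate reaches about 75%, or at least half do and their mean reaches it too, limit read from the data; inconclusive = At least half of replicates reach the limit but their mean does not; inactive = Under half of replicates reach the limit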;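 note: 0% = cytokine-treated negative control wells and 100% = positive control rescue; higher means more ATP so stronger rescue from cytokine killing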
Mdm2 MdmX PPI – inhibitors of human Mdm2/MdmX interaction; SaOS-2 split-luciferase Mdm2/MdmX complementation, luminescence; O15151+Q00987; inhibition, % at 8 µM; hit rate 3% among 330,000;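 active = inhibition of at least 50% at 8 µM in the primary screen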
Target sequence (O15151 whole entry, looked up): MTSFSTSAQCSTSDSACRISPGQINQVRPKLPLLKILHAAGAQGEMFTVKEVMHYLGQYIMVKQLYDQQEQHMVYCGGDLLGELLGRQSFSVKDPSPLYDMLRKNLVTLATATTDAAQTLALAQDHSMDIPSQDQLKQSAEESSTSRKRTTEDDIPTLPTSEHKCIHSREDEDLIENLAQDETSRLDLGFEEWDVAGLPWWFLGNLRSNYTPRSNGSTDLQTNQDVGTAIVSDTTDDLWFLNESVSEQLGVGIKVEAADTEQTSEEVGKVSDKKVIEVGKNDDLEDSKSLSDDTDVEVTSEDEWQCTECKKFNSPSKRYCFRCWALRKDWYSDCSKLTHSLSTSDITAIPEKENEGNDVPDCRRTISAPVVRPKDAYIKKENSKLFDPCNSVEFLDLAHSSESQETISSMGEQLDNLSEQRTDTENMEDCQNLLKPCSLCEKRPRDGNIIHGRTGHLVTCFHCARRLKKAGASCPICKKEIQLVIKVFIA
Target sequence (Q00987 whole entry, looked up): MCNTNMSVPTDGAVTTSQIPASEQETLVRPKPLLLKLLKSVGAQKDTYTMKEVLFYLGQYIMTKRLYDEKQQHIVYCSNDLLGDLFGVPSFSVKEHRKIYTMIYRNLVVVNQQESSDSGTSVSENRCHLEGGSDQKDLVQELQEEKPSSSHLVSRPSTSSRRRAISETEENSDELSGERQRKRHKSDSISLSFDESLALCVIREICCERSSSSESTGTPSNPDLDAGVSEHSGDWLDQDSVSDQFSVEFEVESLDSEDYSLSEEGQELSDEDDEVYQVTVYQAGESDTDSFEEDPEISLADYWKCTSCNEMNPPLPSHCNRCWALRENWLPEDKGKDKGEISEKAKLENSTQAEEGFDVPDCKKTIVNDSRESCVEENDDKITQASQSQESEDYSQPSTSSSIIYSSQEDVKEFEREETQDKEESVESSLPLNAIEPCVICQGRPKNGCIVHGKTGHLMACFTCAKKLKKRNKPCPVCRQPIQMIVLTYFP
The depositor's hits bear a star; ? = inconclusive; . = no result shown. Only some compounds are listed: those with a hit (about 5.3% of all), similar ones and a draw of the others.

SMILES	CSC inhib	Calb FLC	T cruzi inh	NLRP3 yeast inh	Beta apoptosis	Mdm2 MdmX PPI
Cc1nnc(SCC(=O)Nc2cc(S(=O)(=O)N3CCOCC3)ccc2C)s1	.	.	.	1	.	-2
COc1cc2c(cc1NC(=O)CSc1ccccc1)oc1ccccc12	17	5	-10	11	-2	3
Cn1c(-c2c(N)n(CCCc3ccccc3)c3nc4ccccc4nc23)nc2ccccc21	.	1	71*	.	.	.
Cc1nnc(SCC(=O)Nc2cc(-c3cc(C)c(C)cc3C)nn2-c2ccccc2)s1	-10	12	28	-1	-6	26
O=C(CSc1nnc(Cn2c(=O)sc3ccccc32)n1-c1ccccc1)NCc1ccco1	-27	.	.	17	3	17
Cc1c(C(=O)N(Cc2ccccc2)Cc2cccs2)cnn1-c1ccc(Cl)cc1	80*	9	43	8	.	25
COc1ccc(C2/C=C\CN(C(=O)c3ccccc3)CC(=O)N2Cc2ccc(F)cc2)cc1 (configuration not stated)	-11	2	-3	4	-13	11
COc1ccc(C2=NCC(CSc3nnc(-c4ccc5c(c4)OCO5)o3)S2)cc1 (configuration not stated)	9	16	57*	23	-2	-27
O=C(CC1NCCc2ccccc21)Nc1ccc(Oc2ccccc2)cc1 (configuration not stated)	95*	11	42	26	.	8
COc1cc(OC)c2ccc(=O)oc2c1C(CCN1CCCC(C)C1)c1ccc(N(C)C)cc1 (configuration not stated)	14	-27	28	13	-3	0
CCOc1ccccc1NS(=O)(=O)c1ccc2[nH]c(=O)ccc2c1	3	3	7	-7	2	17
O=C(Nc1ccc(NC(=O)c2ccco2)cc1)c1ccco1	-2	0	-6	16	-15	-17
CC(C)c1ccc(NC(=O)Cc2cn(C)c3ccccc23)cc1	1	114*	-12	17	4	-34
CC(=O)Nc1ccc(NC(=O)Cc2sc(-c3cccnc3)nc2-c2ccc(C)cc2)cc1	-5	3	70*	22	2	30
Cc1ccc(SCCN2CCN(Cc3ccccc3)CC2)cc1	43	-22	73*	29	1	25
Oc1ccc(-c2cn3c(n2)SCC3)cc1	.	3	-6	13	-2	13
O=C(Nc1nccs1)c1ccc2c(c1)C(=O)N(Cc1cccnc1)C2=O	-7	-5	-13	2	-17	20
CCCCc1ccc(NC(=S)NCc2cccs2)cc1	14	-26	69*	45	2	20
CN(C(=O)COC(=O)c1ccccc1SCC(=O)N1CCCC1)C1CCS(=O)(=O)C1 (configuration not stated)	0	-5	-7	2	-3	11
CCOC(=O)c1ccc(NC(=S)N(Cc2cccnc2)Cc2ccco2)cc1	.	1	55*	10	-4	-4
COc1ccc2sc(-c3ccccc3OC)c(-c3ccc(OC)nc3)c2c1	17	.	.	20	7	9
CC1(C)CC(=O)C(C(O)c2ccc([N+](=O)[O-])cc2)C(C)(C)N1 (configuration not stated)	61	8	3	2	5	-4
CC1(C)CC(N2CCN(Cc3ccccc3)CC2)=CC(=[N+]2CCCCC2)C1	-3	83*	62*	13	109*	36
COc1ccc(/C=C(/C(=O)c2ccc(Cl)cc2Cl)n2cncn2)cc1	17	18	62*	28	1	10
Fc1ccc(Nc2c3c(nc4ccccc24)CCC3)cc1	.	49	58*	3	.	-11
SMILES	CSC inhib	Calb FLC	T cruzi inh	NLRP3 yeast inh	Beta apoptosis	Mdm2 MdmX PPI
O=Nc1ccc(NOC(=O)c2ccccc2)cc1	-11	-6	10	3	-6	6
COc1ccc(OC)c(NC(=O)c2c3c(nc4ccccc24)CCC3)c1	-4	66*	-8	-2	3	-16
Cc1ccc(F)c(NC(=O)/C(C#N)=C(\O)c2ccc(C(C)(C)C)cc2)c1	79*	47	-2	-7	-2	-17
COCCn1c(SC)nnc1-c1c[nH]c2ccccc12	-17	-3	-9	4	-1	3
C=C(C)C1Cc2c(C)nn(-c3cccc4ccccc34)c2C1 (configuration not stated)	96*	-22	20	-6	66	10
O=C(CSc1nnnn1-c1ccccc1)CSc1nnnn1-c1ccccc1	.	39	2	-2	.	19
S=C(Sc1ccc(Cl)cc1)Sc1ccc(Cl)cc1	77*	-26	63*	40	-3	23
CCN1Cc2c(/C=C/c3ccccc3)nc3ccc(OC)cc3c2N(c2cccc(Cl)c2)C1	107*	-15	52	9	41	21
S=c1nc[nH]c2c1ncn2C1CCCO1 (configuration not stated)	122*	-4	29	3	0	23
CSc1ncc(Cl)c(C(=O)C(C#N)c2nc3c(C)cc(C)cc3c(=O)[nH]2)n1 (configuration not stated)	62	66	-12	-7	-4	4
COCCn1c(=S)[nH]c2cc(C(=O)NCCCN3CCOCC3)ccc2c1=O	0	34	2	14	-3	5
Cc1nc2ccccc2cc1OCc1ccc(Cl)cc1	.	34	16	7	109*	-9
CC(=O)Nc1ccc(SCC(=O)c2cc(C)ccc2C)cc1	10	-12	-1	29	1	-3
C[C@H](CO)N1C[C@H](C)[C@@H](CN(C)S(=O)(=O)c2cccs2)Oc2ccc(NC(=O)Nc3ccccc3)cc2C1=O	.	.	.	4	-1	16
CN(C)c1ccc(NC(=O)C2C3C=CC(C3)C2C(=O)O)cc1 (configuration not stated)	11	92*	41	32	28	6
Cc1nn(-c2ccccc2)c(C)c1/C=N/Nc1nc2ccccc2[nH]1	40	-16	66*	29	36	-155
O=C(CN1CCCCCCC1)N/N=C/c1ccc([N+](=O)[O-])o1	-1	7	58*	24	9	-12
O=C(c1cc(-c2ccncc2)nc2ccccc12)N1CCN(c2ncccn2)CC1	-4	.	.	10	-4	22
CCC(C)NCCOCCOc1ccc(Cl)c2ccccc12 (configuration not stated)	.	5	55*	24	14	47
O=C(NCC1CCCO1)c1ccc(S(=O)(=O)N2CCCCC2)cc1 (configuration not stated)	6	-3	-4	7	-1	-3
Cc1ccc(Nc2nnc(SC3CCOC3=O)s2)cc1 (configuration not stated)	.	21	-19	-7	0	-17
O=C(CSc1ncc(-c2ccccc2)n1C1CCCC1)N1CCc2ccccc21	6	-23	64*	-5	-3	29
CC1CCc2c(sc(NC(=O)Cn3cnc([N+](=O)[O-])n3)c2C(N)=O)C1 (configuration not stated)	4	8	68*	4	0	28

Screening data deposited in PubChem by several laboratories.
